Measured values collected from several papers.
Lines come from different studies, so protocols differ.
ABL1 T315I phosphorylated: Tyrosine-protein kinase ABL1, phosphorylated (ABL1, Homo sapiens, UniProt P00519, T315I)
ABL1 F317L non-phosphorylated: Tyrosine-protein kinase ABL1, non-phosphorylated (ABL1, Homo sapiens, UniProt P00519, F317L)
ABL1 H396P non-phosphorylated: Tyrosine-protein kinase ABL1, non-phosphorylated (ABL1, Homo sapiens, UniProt P00519, H396P)
ABL1 Y253F phosphorylated: Tyrosine-protein kinase ABL1, phosphorylated (ABL1, Homo sapiens, UniProt P00519, Y253F)
ABL1 E255K: Tyrosine-protein kinase ABL1 (ABL1, Homo sapiens, UniProt P00519, E255K)
ABL1 H396P phosphorylated: Tyrosine-protein kinase ABL1, phosphorylated (ABL1, Homo sapiens, UniProt P00519, H396P)
ABL1 F317I non-phosphorylated: Tyrosine-protein kinase ABL1, non-phosphorylated (ABL1, Homo sapiens, UniProt P00519, F317I)
ABL1 non-phosphorylated: Tyrosine-protein kinase ABL1, non-phosphorylated (ABL1, Homo sapiens, UniProt P00519)
ABL1 Q252H non-phosphorylated: Tyrosine-protein kinase ABL1, non-phosphorylated (ABL1, Homo sapiens, UniProt P00519, Q252H)
ABL1 T315I: Tyrosine-protein kinase ABL1 (ABL1, Homo sapiens, UniProt P00519, T315I)
ABL1 phosphorylated: Tyrosine-protein kinase ABL1, phosphorylated (ABL1, Homo sapiens, UniProt P00519)

C=CC(=O)N1CCC(C(=O)NCC(=O)N2CCN(c3nc(-c4cnc(N)nc4C(F)F)nc(N4CCOCC4)n3)CC2)CC1 — remaining binding (ABL1 T315I phosphorylated; binding; competition with immobilised ligand; 1 µM): 82%
COc1cnc(Nc2cccc(S(N)(=O)=O)c2)nc1N1CCN(c2ccccc2)CC1 — remaining binding (ABL1 F317L non-phosphorylated; binding; competition with immobilised ligand; 1 µM): 95%
CN([C@@H]1CCc2c(CC(=O)O)c3ccccc3n2C1)S(=O)(=O)c1ccc(F)cc1 — remaining binding (ABL1 H396P non-phosphorylated; cell-free assay; competition with immobilised ligand; 1 µM): 100%
O=C(Nc1c[nH]nc1C(=O)NC1CCNCC1)c1cc(F)cc(F)c1 — remaining binding (ABL1 Y253F phosphorylated; binding; competition with immobilised ligand; 1 µM): 100%
Cc1cnn2ncc(-c3ccnc(N(C)C)n3)c2c1 — remaining binding (ABL1 E255K; binding; 1 µM): 100%
CNC(=O)[C@@H]1CC[C@@H](n2c(-c3ccc4cnccc4c3)nc3ccc(C(=O)NCc4cccc(C(N)=O)c4)cc32)C1 — remaining binding (Tyrosine-protein kinase ABL1, phosphorylated (ABL1, Homo sapiens, UniProt P00519, M351T); binding; competition with immobilised ligand; 1 µM): 92%
c1cncc(-c2cccc(Nc3nccc(NC4CCCCC4)n3)c2)c1 — remaining binding (ABL1 H396P phosphorylated; binding; competition with immobilised ligand; 10 µM): 29%
CN([C@@H]1CCc2c(CC(=O)O)c3cc(S(C)(=O)=O)ccc3n2C1)S(=O)(=O)c1ccc(F)cc1 — remaining binding (ABL1 H396P non-phosphorylated; cell-free assay; competition with immobilised ligand; 1 µM): 55%
O=C(c1ccc(Nc2nccc(-c3cc4ccccc4s3)n2)cc1)N1CCC(N2CCCC2)CC1 — remaining binding (Tyrosine-protein kinase ABL1, phosphorylated (ABL1, Homo sapiens, UniProt P00519, Q252H); binding; competition with immobilised ligand; 1 µM): 6.4%
C[C@@H](c1ccc(-n2cnc3c(N)ncnc32)cc1)N1CCc2nn(C)c(Cc3ccccc3)c2C1=O — remaining binding (ABL1 F317I non-phosphorylated; binding; competition with immobilised ligand; 0.1 µM): 40%
CO[C@H]1CC[C@H](CNc2ccc(S(=O)(=O)NC(=O)c3ccc(N4CCN(CC5=C(c6ccc(Cl)cc6)CC(C)(C)CC5)CC4)cc3Oc3cnc4[nH]ccc4c3)cc2[N+](=O)[O-])CC1 — remaining binding (ABL1 non-phosphorylated; cell-free assay; competition with immobilised ligand; 1 µM): 71%
Cc1cnc(Nc2ccc(C(=O)N3CCC(N4CCCC4)CC3)cc2)nc1-c1cc2ccccc2s1 — remaining binding (ABL1 H396P phosphorylated; binding; competition with immobilised ligand; 1 µM): 0.9%
CN(C)C(=O)Cn1cc(-c2nc([C@@](C)(c3ccc(-c4cnc(N)nc4)cc3)C3CC3)no2)cn1 — remaining binding (ABL1 Q252H non-phosphorylated; cell-free assay; competition with immobilised ligand; 1 µM): 0%
CC1CCCN1c1nccc(-c2cnn3ncccc23)n1 (stereo not shown) — remaining binding (ABL1 T315I; binding; 1 µM): 100%
O=C(Nc1cccnn1)N1CC(C/C=C/c2cncc(Oc3ccc(C(F)(F)F)cn3)n2)C1 — remaining binding (ABL1 phosphorylated; cell-free assay; competition with immobilised ligand; 1 µM): 82%
Nc1ncc2c(n1)-c1c([nH]c3ccc(C#CC4CC4)cc13)CCCC2 — remaining binding (Tyrosine-protein kinase ABL1, phosphorylated (ABL1, Homo sapiens, UniProt P00519, F317L); binding; competition with immobilised ligand; 1 µM): 88%
O=C(NCCCN1CCOCC1)c1ccc(Nc2ncc(Cl)c(-c3ccc(Cl)s3)n2)cc1 — remaining binding (ABL1 T315I phosphorylated; binding; competition with immobilised ligand; 1 µM): 2.5%
c1cnn2ncc(-c3ccnc(N4CCC45COC5)n3)c2c1 — remaining binding (ABL1 T315I; binding; 1 µM): 64%
COc1cnc(Nc2cccc(S(N)(=O)=O)c2)nc1N1CCN(c2ccccc2)C(=O)C1 — remaining binding (ABL1 F317L non-phosphorylated; binding; competition with immobilised ligand; 1 µM): 90%
COc1ncc2cc3ccccc3nc2c1C#N — remaining binding (ABL1 F317L non-phosphorylated; cell-free assay; competition with immobilised ligand; 5 µM): 100%
CC(C)CC(=O)N1CCc2nc(-c3ccc(Br)cc3)nc(N(C)Cc3ccccc3)c2C1 — remaining binding (ABL1 H396P non-phosphorylated; cell-free assay; competition with immobilised ligand; 0.1 µM): 68%
CN(CCCC(F)(F)F)c1nccc(-c2cnn3ncccc23)n1 — remaining binding (ABL1 non-phosphorylated; binding; competition with immobilised ligand; 1 µM): 76%
O=C(NCc1ncc(C(F)(F)F)cc1Cl)c1ccc2c(c1)C1(CCS(=O)(=O)CC1)[C@@H](C1CC1)N2S(=O)(=O)c1ccc(F)cc1 — remaining binding (ABL1 Q252H non-phosphorylated; cell-free assay; competition with immobilised ligand; 1 µM): 100%
CCN1CCN(Cc2ccc(C(=O)Nc3ccc(C)c(Oc4ccc5c(c4)CC(=O)N5)c3)cc2C(F)(F)F)CC1 — remaining binding (ABL1 H396P non-phosphorylated; binding; competition with immobilised ligand; 1 µM): 0.35%
O=C(c1ccc(Nc2ncc(Cl)c(-c3cc4ccccc4s3)n2)cc1)N1CCC(N2CCCC2)CC1 — remaining binding (ABL1 Q252H non-phosphorylated; binding; competition with immobilised ligand; 1 µM): 7.5%
O=C(NCC1CCOCC1)c1n[nH]cc1NC(=O)c1c(F)cccc1F — remaining binding (ABL1 Y253F phosphorylated; binding; competition with immobilised ligand; 1 µM): 86%
Cc1nc(N2CC[C@@H](O)C2)ncc1-c1cc(C(F)(F)F)cc2[nH]ncc12 — remaining binding (ABL1 phosphorylated; binding; competition with immobilised ligand; 1 µM): 61%
CN(C)c1ncc(F)c(-c2cnn3ncccc23)n1 — remaining binding (ABL1 E255K; binding; 1 µM): 66%
O=C(NCCCN1CCOCC1)c1ccc(Nc2nccc(-c3cc4ccccc4s3)n2)cc1 — remaining binding (ABL1 F317I non-phosphorylated; binding; competition with immobilised ligand; 1 µM): 100%
N[C@H]1CCN(c2nccc(-c3cnn4ncccc34)n2)C1 — remaining binding (Tyrosine-protein kinase ABL1 (ABL1, Homo sapiens, UniProt P00519, F317L); binding; 1 µM): 100%
O=C(c1ccc(Nc2ncc(Cl)c(-c3ccc(Cl)s3)n2)cc1)N1CCC(N2CCCC2)CC1 — remaining binding (ABL1 F317I non-phosphorylated; binding; competition with immobilised ligand; 1 µM): 97%
